The values that follow come from ChEMBL document CHEMBL2021777 (J Med Chem, 2012).

Data set [1] addresses Beta-1 adrenergic receptor (Homo sapiens) (UniProt P08588). The experiment in a line: Displacement of [125I]Iodopindolol from beta1 adrenergic receptor at 10 uM. (In general: Loss of bound radioactivity is the signal in a displacement assay; it reports binding, not function.)
Data set [2] concerns the target T1, 5-hydroxytryptamine receptor 2C (Homo sapiens) (UniProt P28335).
T1 sequence (whole entry): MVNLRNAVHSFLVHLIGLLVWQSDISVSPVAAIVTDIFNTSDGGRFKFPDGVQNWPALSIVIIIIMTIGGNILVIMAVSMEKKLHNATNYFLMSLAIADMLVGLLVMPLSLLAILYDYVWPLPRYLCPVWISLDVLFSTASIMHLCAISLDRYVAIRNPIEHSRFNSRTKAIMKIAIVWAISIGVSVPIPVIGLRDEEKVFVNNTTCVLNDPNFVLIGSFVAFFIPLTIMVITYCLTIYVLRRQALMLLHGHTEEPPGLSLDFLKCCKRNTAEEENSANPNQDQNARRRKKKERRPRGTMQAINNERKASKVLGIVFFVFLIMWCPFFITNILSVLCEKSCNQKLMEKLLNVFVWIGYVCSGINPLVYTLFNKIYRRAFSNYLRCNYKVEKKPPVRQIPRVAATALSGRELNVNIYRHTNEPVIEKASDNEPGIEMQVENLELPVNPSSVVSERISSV
In words: Displacement of [3H]Mesulergine from 5-HT2C at 10 uM.

In data set [3] the target is Mu-type opioid receptor (Homo sapiens) (UniProt P35372). The experiment in a line: Displacement of [3H]DAMGO from mu opioid receptor at 10 uM.
For data set [4], the target named is Neuronal acetylcholine receptor; alpha4/beta4 (Rattus norvegicus, UniProt P09483+P12392). In words: Displacement of [3H] epibatidine from rat alpha4beta4 nAChR by beta scintillation counting. Type of data set: protein-complex assay.
Data set [5] deals with T2, 5-hydroxytryptamine receptor 1A (Homo sapiens) (UniProt P08908).
T2 sequence (whole entry): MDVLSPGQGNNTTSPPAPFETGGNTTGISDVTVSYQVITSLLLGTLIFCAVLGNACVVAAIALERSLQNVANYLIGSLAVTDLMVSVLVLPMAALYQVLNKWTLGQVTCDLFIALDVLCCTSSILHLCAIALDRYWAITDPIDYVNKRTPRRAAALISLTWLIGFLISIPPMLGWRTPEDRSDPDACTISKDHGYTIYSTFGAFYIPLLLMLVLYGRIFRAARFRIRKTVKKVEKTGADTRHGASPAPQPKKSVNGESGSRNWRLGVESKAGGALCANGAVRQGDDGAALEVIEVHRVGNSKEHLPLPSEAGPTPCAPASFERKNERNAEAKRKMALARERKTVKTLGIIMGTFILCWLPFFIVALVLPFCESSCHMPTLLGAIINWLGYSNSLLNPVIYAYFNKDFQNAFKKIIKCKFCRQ
The experiment in a line: Displacement of [3H]8-OH-DPAT from 5-HT1A at 10 uM.

For data set [6], the target named is 5-hydroxytryptamine receptor 2B (Homo sapiens) (UniProt P41595). The experiment in a line: Displacement of [3H]LSD from 5-HT2B at 10 uM.
Data set [7] addresses T3, Alpha-2B adrenergic receptor (Homo sapiens) (UniProt P18089).
T3 sequence (whole entry): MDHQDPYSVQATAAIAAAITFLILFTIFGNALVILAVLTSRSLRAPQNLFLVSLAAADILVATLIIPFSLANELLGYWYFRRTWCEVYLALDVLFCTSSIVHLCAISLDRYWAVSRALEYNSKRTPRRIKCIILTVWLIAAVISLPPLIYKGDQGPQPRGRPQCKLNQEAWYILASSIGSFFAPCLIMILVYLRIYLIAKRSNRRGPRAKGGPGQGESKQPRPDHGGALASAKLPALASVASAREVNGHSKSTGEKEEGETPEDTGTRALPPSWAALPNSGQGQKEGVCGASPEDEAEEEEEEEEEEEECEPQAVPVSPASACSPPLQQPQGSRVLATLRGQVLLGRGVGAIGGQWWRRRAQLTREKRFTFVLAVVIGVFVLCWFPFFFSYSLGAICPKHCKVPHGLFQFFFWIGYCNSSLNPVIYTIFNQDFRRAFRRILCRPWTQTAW
In words: Displacement of [3H]Clonidine from alpha2B adrenergic receptor at 10 uM.

For data set [8], the target named is Muscarinic acetylcholine receptor M3 (Homo sapiens) (UniProt P20309). In words: Displacement of [3H]QNB from M3 receptor at 10 uM.
A short description of data set [9]: Metabolic stability in mouse liver microsomes assessed as compound remaining at 1 uM after 1 hr. It counts as ADME, Microsome. The following applies: read-out: Stability. The method, boiled down:
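Compound at 1 μM incubated for 1 h with human or mouse liver microsomes; percent of parent remaining unchanged.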
(Liver microsomes are vesicles of endoplasmic reticulum, rich in cytochrome P450 enzymes.)

A further data set is filed under the species Rattus norvegicus. In words: Displacement of radioligand from benzodiazepine receptor in rat brain. It counts as tissue-based. The following applies: concentration not given here.
Data set [10] concerns the target Sodium-dependent noradrenaline transporter (Homo sapiens) (UniProt P23975). The experiment in a line: Displacement of [3H]Nisoxetine from NET at 10 uM.
Another data set deals with Cytochrome P450 1A2 (Homo sapiens, UniProt P05177). The experiment in a line: Inhibition of CYP1A2 up to 10 uM. It counts as ADME. The method, boiled down:
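Percent inhibition of CYP isoforms (CYP1A, CYP2C9, CYP2C19, CYP2D6, CYP3A; CYP1A2 reported) with test compound at concentrations up to 10 μM.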

Data set [11] addresses T4, Alpha-2A adrenergic receptor (Homo sapiens) (UniProt P08913).
T4 sequence (whole entry): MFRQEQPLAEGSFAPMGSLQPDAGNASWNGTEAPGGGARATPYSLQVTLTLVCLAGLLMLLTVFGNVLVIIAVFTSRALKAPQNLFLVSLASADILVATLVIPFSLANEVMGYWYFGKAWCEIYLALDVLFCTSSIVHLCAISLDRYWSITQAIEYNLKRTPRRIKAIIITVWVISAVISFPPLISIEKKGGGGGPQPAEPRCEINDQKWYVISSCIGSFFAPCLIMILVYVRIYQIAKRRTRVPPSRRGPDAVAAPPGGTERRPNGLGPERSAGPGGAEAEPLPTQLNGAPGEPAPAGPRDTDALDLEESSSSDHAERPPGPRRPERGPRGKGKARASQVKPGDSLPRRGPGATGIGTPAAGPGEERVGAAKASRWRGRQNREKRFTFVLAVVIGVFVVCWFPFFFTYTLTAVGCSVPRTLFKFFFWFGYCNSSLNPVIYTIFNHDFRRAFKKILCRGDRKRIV
In words: Displacement of [3H]Clonidine from alpha2A adrenergic receptor at 10 uM.

Data set [12] concerns the target Neuronal acetylcholine receptor; alpha2/beta2 (Rattus norvegicus, UniProt P12389+P12390). In words: Displacement of [3H] epibatidine from rat alpha2beta2 nAChR by beta scintillation counting. Type of data set: protein-complex assay.
A short description of data set [13]: Displacement of [3H]Baclofen from GABA-B at 10 uM.
The target in data set [14] is Metabotropic glutamate receptor 5 (Homo sapiens) (UniProt P41594). The experiment in a line: Displacement of [3H]MPEP from mGluR5 at 10 uM.
Data set [15] concerns the target Cannabinoid receptor 1 (Homo sapiens) (UniProt P21554). The experiment in a line: Displacement of [3H]CP55940 from CB1 receptor at 10 uM.
Data set [16] has as its target Sodium-dependent serotonin transporter (Homo sapiens) (UniProt P31645). In words: Displacement of [3H]Citalopram from SERT at 10 uM.

Sequence of Neuronal acetylcholine receptor; alpha2/beta2 (P12389 whole entry): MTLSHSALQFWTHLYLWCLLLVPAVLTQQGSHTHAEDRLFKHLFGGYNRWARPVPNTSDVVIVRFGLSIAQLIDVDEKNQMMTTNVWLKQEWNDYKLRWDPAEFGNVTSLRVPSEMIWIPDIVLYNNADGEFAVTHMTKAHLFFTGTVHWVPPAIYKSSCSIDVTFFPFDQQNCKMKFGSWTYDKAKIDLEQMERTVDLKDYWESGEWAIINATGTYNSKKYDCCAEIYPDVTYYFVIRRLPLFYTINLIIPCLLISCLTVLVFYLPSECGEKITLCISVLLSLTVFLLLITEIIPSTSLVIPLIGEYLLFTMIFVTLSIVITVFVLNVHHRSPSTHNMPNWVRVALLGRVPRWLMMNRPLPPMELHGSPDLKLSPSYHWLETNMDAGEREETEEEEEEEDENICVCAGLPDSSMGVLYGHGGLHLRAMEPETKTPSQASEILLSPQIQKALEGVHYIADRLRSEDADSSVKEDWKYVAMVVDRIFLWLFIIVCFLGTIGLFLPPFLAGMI
Sequence of Neuronal acetylcholine receptor; alpha2/beta2 (P12390 whole entry): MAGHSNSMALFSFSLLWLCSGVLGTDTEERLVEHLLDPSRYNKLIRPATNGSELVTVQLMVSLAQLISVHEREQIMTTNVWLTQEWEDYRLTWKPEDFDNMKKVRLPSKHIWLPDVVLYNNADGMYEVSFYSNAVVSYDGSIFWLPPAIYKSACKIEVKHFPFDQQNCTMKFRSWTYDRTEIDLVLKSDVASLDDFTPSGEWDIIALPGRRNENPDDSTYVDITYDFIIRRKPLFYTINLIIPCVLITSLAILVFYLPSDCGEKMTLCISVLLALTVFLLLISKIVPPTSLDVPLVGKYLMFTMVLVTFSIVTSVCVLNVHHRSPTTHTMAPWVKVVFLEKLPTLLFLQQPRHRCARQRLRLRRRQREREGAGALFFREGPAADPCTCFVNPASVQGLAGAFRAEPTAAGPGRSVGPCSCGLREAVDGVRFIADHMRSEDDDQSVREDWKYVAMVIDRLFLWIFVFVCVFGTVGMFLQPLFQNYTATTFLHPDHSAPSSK
Sequence of Muscarinic acetylcholine receptor M3 (Homo sapiens) (P20309 whole entry, looked up): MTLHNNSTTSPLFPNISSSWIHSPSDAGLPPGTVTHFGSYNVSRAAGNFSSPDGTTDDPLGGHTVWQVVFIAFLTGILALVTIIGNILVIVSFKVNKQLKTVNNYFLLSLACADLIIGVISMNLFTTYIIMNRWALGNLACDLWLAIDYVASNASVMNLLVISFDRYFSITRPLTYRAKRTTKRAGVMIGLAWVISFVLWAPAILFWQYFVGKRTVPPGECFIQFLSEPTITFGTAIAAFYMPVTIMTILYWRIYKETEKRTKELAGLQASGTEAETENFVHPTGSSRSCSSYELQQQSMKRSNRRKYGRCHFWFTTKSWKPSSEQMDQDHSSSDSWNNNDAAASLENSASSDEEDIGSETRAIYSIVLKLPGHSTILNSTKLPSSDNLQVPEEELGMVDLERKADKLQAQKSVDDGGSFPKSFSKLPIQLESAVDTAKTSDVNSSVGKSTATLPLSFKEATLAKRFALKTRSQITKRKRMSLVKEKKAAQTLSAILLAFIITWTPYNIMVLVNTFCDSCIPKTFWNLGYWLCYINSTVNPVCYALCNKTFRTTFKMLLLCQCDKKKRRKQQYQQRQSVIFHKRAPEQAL
Sequence of Beta-1 adrenergic receptor (Homo sapiens) (P08588 whole entry, looked up): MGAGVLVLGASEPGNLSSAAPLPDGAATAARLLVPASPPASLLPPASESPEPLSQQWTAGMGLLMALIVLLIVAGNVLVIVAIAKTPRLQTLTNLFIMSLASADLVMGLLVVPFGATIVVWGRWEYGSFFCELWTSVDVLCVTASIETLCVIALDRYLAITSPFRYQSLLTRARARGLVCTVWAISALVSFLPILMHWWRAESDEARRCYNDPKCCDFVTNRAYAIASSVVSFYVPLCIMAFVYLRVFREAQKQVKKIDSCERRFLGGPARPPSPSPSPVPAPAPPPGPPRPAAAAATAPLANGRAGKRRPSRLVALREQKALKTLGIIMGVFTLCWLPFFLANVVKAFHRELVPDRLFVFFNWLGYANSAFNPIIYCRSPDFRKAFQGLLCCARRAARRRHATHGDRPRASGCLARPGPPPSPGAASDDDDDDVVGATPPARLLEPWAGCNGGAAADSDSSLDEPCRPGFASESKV
Sequence of 5-hydroxytryptamine receptor 2B (Homo sapiens) (P41595 whole entry): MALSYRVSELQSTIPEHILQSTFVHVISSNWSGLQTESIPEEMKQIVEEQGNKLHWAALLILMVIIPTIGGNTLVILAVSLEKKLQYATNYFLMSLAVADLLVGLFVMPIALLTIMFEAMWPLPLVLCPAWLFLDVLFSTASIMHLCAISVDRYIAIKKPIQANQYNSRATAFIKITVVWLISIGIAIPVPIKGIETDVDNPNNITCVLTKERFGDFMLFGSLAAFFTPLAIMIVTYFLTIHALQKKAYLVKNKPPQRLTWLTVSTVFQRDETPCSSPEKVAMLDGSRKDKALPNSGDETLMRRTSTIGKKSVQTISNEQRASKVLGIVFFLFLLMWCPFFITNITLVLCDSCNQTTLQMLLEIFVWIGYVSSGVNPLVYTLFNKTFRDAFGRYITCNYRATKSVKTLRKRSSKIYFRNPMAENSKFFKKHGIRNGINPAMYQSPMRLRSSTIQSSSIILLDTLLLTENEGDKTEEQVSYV
Sequence of Mu-type opioid receptor (Homo sapiens) (P35372 whole entry): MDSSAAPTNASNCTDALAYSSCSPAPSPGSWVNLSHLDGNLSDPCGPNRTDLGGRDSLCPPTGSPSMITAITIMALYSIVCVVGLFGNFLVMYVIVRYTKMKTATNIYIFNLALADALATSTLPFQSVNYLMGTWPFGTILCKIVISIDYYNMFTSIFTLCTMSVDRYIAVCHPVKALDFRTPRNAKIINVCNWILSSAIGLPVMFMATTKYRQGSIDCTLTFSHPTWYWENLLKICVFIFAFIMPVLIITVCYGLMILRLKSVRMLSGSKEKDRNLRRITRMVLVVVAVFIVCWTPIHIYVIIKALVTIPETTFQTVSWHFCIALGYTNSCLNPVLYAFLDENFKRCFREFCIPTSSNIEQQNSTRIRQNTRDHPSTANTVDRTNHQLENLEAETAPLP
Sequence of Neuronal acetylcholine receptor; alpha4/beta4 (P09483 whole entry): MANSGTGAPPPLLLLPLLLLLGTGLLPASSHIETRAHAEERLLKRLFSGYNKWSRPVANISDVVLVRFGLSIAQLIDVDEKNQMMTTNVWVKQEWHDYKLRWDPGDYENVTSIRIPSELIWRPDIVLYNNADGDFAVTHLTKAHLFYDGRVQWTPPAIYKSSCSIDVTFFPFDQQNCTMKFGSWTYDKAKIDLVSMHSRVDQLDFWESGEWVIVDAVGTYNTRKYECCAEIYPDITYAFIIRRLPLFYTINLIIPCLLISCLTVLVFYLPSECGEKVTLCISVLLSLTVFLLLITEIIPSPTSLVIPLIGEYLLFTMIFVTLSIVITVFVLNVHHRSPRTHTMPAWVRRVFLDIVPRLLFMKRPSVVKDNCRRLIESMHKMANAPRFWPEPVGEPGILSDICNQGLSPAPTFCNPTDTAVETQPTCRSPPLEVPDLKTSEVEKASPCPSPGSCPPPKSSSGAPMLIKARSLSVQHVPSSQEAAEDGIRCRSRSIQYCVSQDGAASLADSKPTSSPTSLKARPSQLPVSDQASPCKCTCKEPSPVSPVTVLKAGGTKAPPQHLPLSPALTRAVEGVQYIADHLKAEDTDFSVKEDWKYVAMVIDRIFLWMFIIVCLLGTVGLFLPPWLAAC
Sequence of Neuronal acetylcholine receptor; alpha4/beta4 (P12392 whole entry): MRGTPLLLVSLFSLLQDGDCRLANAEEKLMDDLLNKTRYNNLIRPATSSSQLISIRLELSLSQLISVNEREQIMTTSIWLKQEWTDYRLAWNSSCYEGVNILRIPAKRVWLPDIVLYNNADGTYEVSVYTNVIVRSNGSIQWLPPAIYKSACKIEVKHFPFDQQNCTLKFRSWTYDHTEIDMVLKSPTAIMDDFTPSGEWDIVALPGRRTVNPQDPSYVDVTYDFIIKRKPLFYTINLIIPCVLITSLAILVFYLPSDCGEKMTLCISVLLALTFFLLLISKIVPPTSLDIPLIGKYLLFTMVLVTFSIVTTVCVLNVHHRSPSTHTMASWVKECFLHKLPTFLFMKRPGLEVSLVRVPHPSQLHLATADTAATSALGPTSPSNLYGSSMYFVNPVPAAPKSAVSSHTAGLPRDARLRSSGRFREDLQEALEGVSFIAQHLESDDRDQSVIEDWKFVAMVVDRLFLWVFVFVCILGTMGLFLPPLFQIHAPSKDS
Sequence of Sodium-dependent serotonin transporter (Homo sapiens) (P31645 whole entry, looked up): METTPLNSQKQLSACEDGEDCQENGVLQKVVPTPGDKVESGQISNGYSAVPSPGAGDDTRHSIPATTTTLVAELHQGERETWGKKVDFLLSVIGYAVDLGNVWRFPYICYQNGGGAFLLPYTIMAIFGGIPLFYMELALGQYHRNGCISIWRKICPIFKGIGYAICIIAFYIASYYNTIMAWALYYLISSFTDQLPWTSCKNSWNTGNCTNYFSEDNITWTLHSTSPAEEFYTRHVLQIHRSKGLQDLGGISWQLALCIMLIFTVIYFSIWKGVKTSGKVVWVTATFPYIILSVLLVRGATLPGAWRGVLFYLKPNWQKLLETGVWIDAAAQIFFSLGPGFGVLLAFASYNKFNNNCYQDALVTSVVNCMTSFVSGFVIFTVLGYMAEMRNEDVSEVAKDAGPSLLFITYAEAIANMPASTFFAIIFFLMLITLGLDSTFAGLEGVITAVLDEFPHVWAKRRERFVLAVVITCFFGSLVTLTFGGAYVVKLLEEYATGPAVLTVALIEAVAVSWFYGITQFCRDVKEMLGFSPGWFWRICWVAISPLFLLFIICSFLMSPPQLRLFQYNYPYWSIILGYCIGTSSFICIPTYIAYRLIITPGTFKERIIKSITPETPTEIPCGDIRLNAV

By inhibition is commonly meant the change of the read-out against control, counted positive when it falls. The Ki is the dissociation constant of the complex between target and ligand, obtained from inhibition or displacement. In the case of `CNC(=O)OCC[C@H]1C[C@@H]1c1cncc(OC[C@@H]2CCN2)c1`, the inhibition in data set [1] is 18.2%; in data set [2], 6.3%; in [3] it was 37.3%; in data set [5], 25%; in [6], 48.7%; in data set [7], 12.4%. Further, the inhibition in [8] worked out at 30.2%; in the data set listed under Rattus norvegicus it was 2%; in data set [10], 69.6%; in data set [11], 15.5%. Further, the Ki was determined as 441 nM in data set [4] and 0.3 nM in data set [12]. Besides, the remaining at 1 h, 1 µM in data set [9] came to 98%. In addition, the “inhibition (INH)” value at Cytochrome P450 1A2 is given as 80%.

With `OCC[C@H]1C[C@@H]1c1cncc(OC[C@@H]2CCN2)c1`, the inhibition is 8.9% in data set [13]; 45.8% in data set [1]; 2.4% in [2]; 0.4% in data set [3]; 9.1% in data set [14]; -7.7% in [5]. In addition, the inhibition in data set [6] was 18.2%; in [7], 9.9%; in data set [8], 0%; in the data set listed under Rattus norvegicus, 29.2%; in [15] it was -3.4%; in data set [16], 42.7%. Also, the inhibition in data set [11] was -5.3%. Besides, the remaining at 1 h, 1 µM in data set [9] came out at 80%. This molecule had an inhibitory constant (Ki) in data set [12] of 0.1 nM.

With `COCC[C@H]1C[C@@H]1c1cncc(OC[C@@H]2CCN2)c1`, the inhibition in data set [13] was 3.2%; in [1], 48.3%; in data set [2], 33.8%; in [3], -5.6%; in data set [14], 5.1%; in data set [5], -7.2%. Moreover, the inhibition in data set [6] was 24.7%; in data set [7], 16.4%; in data set [8] it was 9.6%; in the data set listed under Rattus norvegicus, 26.6%; in data set [10], -0.2%; in data set [15], -2%. The inhibition in [16] amounted to 39.3%; in data set [11], 9.7%. The values for the inhibition constant (Ki) in data set [4] and in [12] were 50.2 nM and 0.1 nM, respectively. Further, the remaining at 1 h, 1 µM in data set [9] came to 84%. In addition, the “inhibition (INH)” value at Cytochrome P450 1A2 came to 70%.
